Experimental data as given in ChEMBL document CHEMBL1154219, “New Ras CAAX mimetics: design, synthesis, antiproliferative activity, and RAS prenylation inhibition” (Bioorg Med Chem Lett, 2009).
Active and inactive are the calls of the source. The rule behind the calls is not given here.

Assays:
[1] = Antiproliferative activity against HSMC after 72 hrs; assay type: functional; conditions: Homo sapiens
In short: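 Human aortic SMCs seeded at 8 × 10⁴ cells per 35 mm dish in DMEM with 10% FCS. After 24 h, switched to 0.4% FCS for 72 h to arrest growth. Then refed with 10% FCS with or without compound (DMSO, final ≤0.5%) for 72 h at 37 °C. Cells trypsinized and counted by Coulter counter. IC50 obtained by linear regression of log concentration versus logit.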

Homo sapiens [2] = organism: Homo sapiens; assay: Inhibition of Ras protein protein prenylation in HSMC assessed as unprenylated Ras accumulation at 10 uM after 72 hrs by Western blot analysis
In short: (§1)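 Human aortic SMCs seeded at 4 × 10⁵ cells per 60 mm dish. Growth-arrested in 0.4% FCS for 72 h, then exposed to compound in 10% FCS for 72 h at 37 °C (DMSO ≤0.5%). Cells lysed on ice in Tris pH 7.5/NaCl/NP-40 buffer with protease inhibitors; lysates cleared, protein measured by BCA. SDS-PAGE under reducing conditions, anti-Ras immunoblot, ECL detection. Unprenylated Ras seen as the slower-migrating band.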

Homo sapiens [3] = organism: Homo sapiens; assay: Inhibition of Ras protein protein prenylation in HSMC assessed as unprenylated Ras accumulation at 50 uM after 72 hrs by Western blot analysis; in short: as §1
Homo sapiens [4] = organism: Homo sapiens; assay: Inhibition of Ras protein protein prenylation in HSMC assessed as unprenylated Ras accumulation at 75 uM after 72 hrs by Western blot analysis; in short: as §1
Homo sapiens [5] = organism: Homo sapiens; assay: Inhibition of Ras protein protein prenylation in HSMC assessed as unprenylated Ras accumulation at 25 uM after 72 hrs by Western blot analysis; in short: as §1
[6] = Inhibition of Ras protein protein prenylation in HSMC assessed as unprenylated Ras accumulation after 72 hrs by Western blot analysis; parameters: species or system Homo sapiens; in short: as §1

SMILES | IC50 [1] [µM] | inhibition (Homo sapiens [3]) | other results
COC(=O)[C@H](CCSC)NC(=O)c1ccc(OC[C@H]2COc3ccccc3O2)cc1-c1ccccc1OC | 230 |  | 
COC(=O)[C@H](CC(C)C)NC(=O)c1ccc(C(=O)NC[C@@H]2COc3ccccc3O2)cc1-c1ccccc1OC | 469 |  | 
COC(=O)[C@H](CC(C)C)NC(=O)c1ccc(OC[C@H]2COc3ccccc3O2)cc1-c1ccccc1C | 3 | inactive | inhibition (Homo sapiens [2]): inactive
COC(=O)[C@H](CC(C)C)NC(=O)c1ccc(C(=O)NC[C@@H]2COc3ccccc3O2)cc1-c1ccccc1C | 88 |  | 
COC(=O)[C@H](CCSC)NC(=O)c1ccc(C(=O)NC[C@@H]2COc3ccccc3O2)cc1-c1ccccc1OC | 647 |  | 
COC(=O)[C@H](CCSC)NC(=O)c1ccc(C(=O)NC[C@@H]2COc3ccccc3O2)cc1-c1ccccc1C | 533 |  | 
COC(=O)[C@H](CC(C)C)NC(=O)c1ccc(C(=O)NC[C@H]2COc3ccccc3O2)cc1-c1ccccc1OC | 185 |  | 
COC(=O)[C@H](CCSC)NC(=O)c1ccc(C(=O)NC[C@H]2COc3ccccc3O2)cc1-c1ccccc1C | 87 |  | 
COC(=O)CNC(=O)c1ccc(OC[C@H]2COc3ccccc3O2)cc1-c1ccccc1OC | 71 | inactive | inhibition (Homo sapiens [4]): inactive
COC(=O)CNC(=O)c1ccc(OC[C@@H]2COc3ccccc3O2)cc1-c1ccccc1OC | 35 | inactive | inhibition (Homo sapiens [4]): inactive
COC(=O)[C@H](CC(C)C)NC(=O)c1ccc(C(=O)NC[C@H]2COc3ccccc3O2)cc1-c1ccccc1C | 103 |  | 
COC(=O)CNC(=O)c1ccc(C(=O)NC[C@H]2COc3ccccc3O2)cc1-c1ccccc1OC | 122 |  | 
COC(=O)CNC(=O)c1ccc(C(=O)NC[C@@H]2COc3ccccc3O2)cc1-c1ccccc1OC | 76 |  | 
COC(=O)CNC(=O)c1ccc(OC[C@@H]2COc3ccccc3O2)cc1-c1ccccc1C | 0.7 | inactive | inhibition (Homo sapiens [5]): inactive
COC(=O)CNC(=O)c1ccc(C(=O)NC[C@H]2COc3ccccc3O2)cc1-c1ccccc1C | 113 |  | 
COC(=O)[C@H](CC(C)C)NC(=O)c1ccc(OC[C@H]2COc3ccccc3O2)cc1-c1ccccc1OC | 32 | inactive | inhibition (Homo sapiens [5]): inactive
COC(=O)CNC(=O)c1ccc(C(=O)NC[C@@H]2COc3ccccc3O2)cc1-c1ccccc1C | 89 |  | 
COC(=O)[C@H](CC(C)C)NC(=O)c1ccc(OC[C@@H]2COc3ccccc3O2)cc1-c1ccccc1C | 5.2 | inactive | inhibition (Homo sapiens [5]): inactive
COC(=O)[C@H](CC(C)C)NC(=O)c1ccc(OC[C@@H]2COc3ccccc3O2)cc1-c1ccccc1OC | 17 | inactive | inhibition (Homo sapiens [2]): inactive
COC(=O)[C@H](CCSC)NC(=O)c1ccc(C(=O)NC[C@H]2COc3ccccc3O2)cc1-c1ccccc1OC | 252 |  | 
COC(=O)[C@H](CCSC)NC(=O)c1ccc(OC[C@@H]2COc3ccccc3O2)cc1-c1ccccc1OC | 204 |  | 
COC(=O)[C@H](CCSC)NC(=O)c1ccc(OC[C@H]2COc3ccccc3O2)cc1-c1ccccc1C | 6.6 |  | IC50 [6]: 2.8 µM
COC(=O)CNC(=O)c1ccc(OC[C@H]2COc3ccccc3O2)cc1-c1ccccc1C | 27 | 35% | 
COC(=O)[C@H](CCSC)NC(=O)c1ccc(OC[C@@H]2COc3ccccc3O2)cc1-c1ccccc1C | 193 |  | 
